Screening results deposited in PubChem BioAssay by several laboratories.
Sampled rows, rich in hits. Any-hit rate of the full collection: about 4%.
Measles CPE – protection of cells from measles virus. Measles virus-infected cells, CPE protection, absorbance. protection (pct of control), % at 4 µM. actives 1.5% (n = 140,000); in the data active means protection mostly above about 24%, no sharp cut-off; inactive means mostly below about 26%
Insulin prom inh – TRM-6 insulin promoter activity inhibition; actives 0.9% (n = 130,000); inhibition, % at 2 µM; TRM-6 cells (human fetal islet line), insulin promoter-eGFP reporter, imaging; reporter expression induced with tamoxifen; AID 1273;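 active means inhibition above the mean plus 3 SD, with well images judged a real hit on visual review, cut at about 60% in these data, passing the limit was not always enough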
Yeast lifespan up – extends the lifespan of yeast | S. cerevisiae growth with nicotinamide, OD615; deaD strain in restrictive glucose medium | inhibition of the nicotinamide effect, % at 10 µM | actives 0.68% (n = 130,000) | AID 775;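 active means inhibition above a set limit, placed 3 SD over the median of all compounds, cut at about 26% in these data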
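Test system – modified budding yeast, DeaD strain · Compound – single dose 10 µM compound, 0.25% DMSO · Times – culture preincubation 4 h, compound exposure 48 h, both 30 °C · Detection – optical density (absorbance) at 615 nm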
RAM network inh – blocks the yeast RAM network. S. cerevisiae dse1pr::URA3 reporter, 5-FOA growth OD615, 2 d; analog-sensitive cbk1-as2 kinase mutant strain. inhibition, % at 50 µM. actives 1.8% (n = 190,000). AID 868;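 active means inhibition above a set limit, 3 SD over mean compound inhibition, cut at about 8.4% in these data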;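 further: inhibition rescues growth on 5-FOA so higher OD means more RAM inhibition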
BB579 growth dn – yeast BB579 growth reduction in restrictive medium. AID 804. inhibition, % at 10 µM. S. cerevisiae BB579 growth, OD615, 48 h. actives 0.51% (n = 140,000);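 active means inhibition above a set limit, 3 SD over the mean compound inhibition, cut at about 44% in these data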
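System: Saccharomyces cerevisiae DeaD strain BB579, replicative lifespan model yeast | Buffer or medium: Restrictive glucose-based CSMM-D medium | Times: 4 h preincubation and 48 h exposure at 30 °C | Detection: OD615 turbidity measurement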
Mdm2 ligase inh – inhibitors of human Mdm2 E3 ubiquitin ligase | cell-based MDM2 ubiquitination luciferase reporter, 2 h; 0 = plate control, 100 = twice control, blank-subtracted | signal enhancement, % at 5 µM | actives 0.11% (n = 210,000) | AID 1230;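 active means signal enhancement of 30% or more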;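 further: luminescence tracks abundance of the self-degrading MDM2-luciferase fusion protein; higher signal means inhibition of MDM2 E3 ligase activity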
Target sequence (Q00987 whole entry, looked up, the tested form may be a part): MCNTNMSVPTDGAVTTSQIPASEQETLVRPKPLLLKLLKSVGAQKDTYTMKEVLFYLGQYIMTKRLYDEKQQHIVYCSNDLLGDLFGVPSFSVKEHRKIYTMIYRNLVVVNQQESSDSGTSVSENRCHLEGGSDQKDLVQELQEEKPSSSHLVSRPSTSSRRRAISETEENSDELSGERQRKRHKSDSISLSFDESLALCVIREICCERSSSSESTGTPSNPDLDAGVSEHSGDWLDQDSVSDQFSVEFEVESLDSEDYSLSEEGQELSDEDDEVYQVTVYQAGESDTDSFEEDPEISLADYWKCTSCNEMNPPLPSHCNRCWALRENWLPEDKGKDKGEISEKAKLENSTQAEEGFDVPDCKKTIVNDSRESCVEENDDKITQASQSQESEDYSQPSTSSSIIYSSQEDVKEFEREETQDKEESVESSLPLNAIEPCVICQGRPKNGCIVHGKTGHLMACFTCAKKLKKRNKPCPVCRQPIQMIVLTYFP
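test system = mammalian cells stably expressing self-ubiquitinating, self-degrading MDM2 E3–luciferase fusion | quantity = 2000 cells/well | incubation = cell settling 4 h, compound treatment 2 h, both 37 °C | signal = luminescence with SteadyLite reagent, 15 min at room temperature | evaluation = % enhancement relative to plate controls after blank subtraction | benchmarks = plate controls and plate blanks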
A number is an active result; n = inactive; x = no result shown.

SMILES	Measles CPE	Insulin prom inh	Yeast lifespan up	RAM network inh	BB579 growth dn	Mdm2 ligase inh
COc1ccc(NC(=S)N2CCN(C/C=C/c3ccccc3)CC2)cc1	n	x	n	n	n	n
CCCCSCc1nc2ccccn2c1Br	x	n	x	n	x	n
O=C1Nc2ccc(NS(=O)(=O)c3cccs3)c3cccc1c23	44.1	x	n	n	n	n
COc1ccc(C2CC(c3ccccc3OC(C)=O)=NN2C(=O)/C=C/c2ccccc2)cc1OC (stereo not given)	n	n	n	8.5	n	n
O=C(O)c1cccc(NC(=O)c2cccc(S(=O)(=O)N3CCc4ccccc4C3)c2)c1	x	x	x	n	x	n
O=C(NNc1nc(-c2ccccc2)c2cc(Br)ccc2n1)c1ccc(S(=O)(=O)N2CCCCC2)cc1	47	n	n	n	n	n
Cc1cc(N)n2ncc(-c3cccc(Br)c3)c2n1	n	93	n	n	n	n
CC(C)(C)C(=O)COC(=O)c1ccccc1O	n	n	n	n	n	n
Cc1ccc(Cn2ncc3c(N4CCN(c5ccccc5C)CC4)ncnc32)cc1	n	n	n	10.2	n	n
O=[N+]([O-])c1ccc(N2CCN(CCOc3nonc3-c3ccccc3)CC2)c(Cl)c1	38	n	n	n	n	n
COc1ccc(C(=O)CNc2ccc(C)cc2C)cc1	x	x	x	x	x	n
CCOCCCn1cnc2c(c1=O)c1nc3ccccc3nc1n2-c1ccccc1	43	n	n	n	n	n
CCCCNC(=S)N(C)/N=C/c1sc(N2CCCCC2)nc1-c1cccs1	n	n	n	9.9	n	n
C=CCn1c(SCC(=O)NCc2ccc3c(c2)OCO3)nnc1-c1cccnc1	x	76.5	x	n	x	n
CCn1ncc(Br)c1C(=O)Nc1sc2c(c1C(N)=O)CCC2	33	n	n	n	n	n
COCCCNC(=O)c1c(N)n(/N=C/c2cccs2)c2nc3ccccc3nc12	n	n	n	8.7	n	n
Cc1ccc(NC(=O)COC(=O)Cn2nc(C)c([N+](=O)[O-])c2C)c([N+](=O)[O-])c1	39.7	n	n	n	n	n
NC(=O)COC(=O)CCCSc1nc2ccccc2s1	x	x	x	n	x	n
O=C1N=c2ccccc2=C1c1c(O)n(-c2cccc(F)c2)[nH]c1=O	n	n	33	n	n	n
C[C@@H](C(=O)NCc1ccc(S(C)(=O)=O)cc1)[C@H]1C[C@]1(C)[C@H](NC(=O)OCc1ccccc1)c1ccccc1	n	n	n	9.2	n	x
COC(=O)CSc1nc(-c2ccccc2)c2c(c1C#N)CCCC2	n	n	n	8.6	n	n
CCSc1nc(O)c(C2OC(=O)c3c2ccc(OC)c3OC)c(=O)n1CC (stereo not given)	n	n	n	n	n	n
Cc1ccc(N2C(=O)NC3(CCCCC3)C2=O)cc1	n	x	n	n	n	n
CCCCN=C1CC(C)(C)CC(=O)/C1=C(/O)CCC	x	x	x	x	x	n
COc1ccc(O)c(C(=O)c2cc(C#N)c(=O)n(CC3CCCO3)c2)c1 (stereo not given)	n	n	113.4	n	n	n
SMILES	Measles CPE	Insulin prom inh	Yeast lifespan up	RAM network inh	BB579 growth dn	Mdm2 ligase inh
O=C(CSc1nc(-c2ccco2)cc(C(F)(F)F)n1)N1CCN(c2ccc(Cl)cc2)CC1	69.9	n	x	n	n	n
OCn1ncn(-c2ccccc2)c1=S	n	n	n	n	n	n
Cc1cccc(N=Nc2cnc(N)s2)c1	x	x	x	x	x	n
O=C(Nc1cccc(O)c1)c1cc2nc(-c3ccccc3)cc(-c3ccccc3)n2n1	n	n	n	9.7	n	n
Cc1cc(=O)oc2cc(OC(=O)c3nn(C(C)C)c(=O)c4ccccc34)ccc12	n	n	n	n	n	n
COc1ccc(N2CCN(C(=O)c3c(C)nn(-c4ccccc4)c3C)CC2)cc1	n	n	n	n	n	n
Clc1ccccc1CSc1nnc(-c2ccncc2)o1	n	n	n	n	n	n
Cc1ccc(NC(=O)CCCSc2ccccc2)cc1S(=O)(=O)N1CCOCC1	x	n	x	8.9	x	n
O=C(Cc1ccc([N+](=O)[O-])cc1)N/N=C/c1ccc([N+](=O)[O-])o1	x	n	x	n	x	n
COc1cccc(C(=O)/C=C/c2ccc(SC)cc2)c1	n	x	n	9.2	n	n
NC(N)=NS(=O)(=O)c1ccc(NC(=S)NC(=O)c2ccc3c(c2)OCO3)cc1	x	n	x	9.1	x	n
C/C(Cl)=C\Cn1c(Nc2ccccc2)nc2c1c(=O)n(C)c(=O)n2C	24.7	n	n	n	n	n
Cc1ccc2cc(C)c3nnc(SCC(=O)Nc4nc5c(s4)CCCC5)n3c2c1C	n	n	n	n	n	n
CC(C)Cc1nnc(NC(=O)c2cc(-c3ccccc3)nc3ccccc23)s1	43.9	n	n	n	n	n
CN(CCCNC(=O)CSc1cc(=O)n(C)c2cc(Cl)ccc12)Cc1ccccc1	x	x	x	n	x	n
Cc1ccc(SCCNC(=S)Nc2cc(C)ccc2C)cc1	n	n	n	8.9	n	n
COc1ccc(C=O)cc1COc1ccccc1F	n	n	n	n	n	n
CSc1nccc(-c2cc(Cl)sc2Cl)n1	19.5	n	n	n	n	n
CCOC(=O)C(C)Sc1nc2c(cnn2-c2ccc(C)cc2)c(=O)[nH]1 (stereo not given)	n	n	x	n	n	x
COC(=O)c1cn(CC(=O)Nc2ccc(F)cc2)c2ccccc12	x	n	x	n	x	n
COc1ccc(CN(C(=O)c2ccco2)c2ccccc2)cc1	n	n	x	n	n	x
CNC(=O)OCc1cccc(COC(=O)NC)n1	45.7	n	n	n	n	n
S=C(NCCc1ccccc1)Nc1ccc(Br)cc1	n	x	n	n	n	n
COc1cccc(-c2ccc(-c3noc(-c4cccs4)n3)c(OC)n2)c1	n	n	n	n	n	n
CN(C(=O)COC(=O)c1ccc2c(=O)n3c(nc2c1)CCC3)c1ccccc1	n	n	n	n	n	n
CCOC(=O)N1CCC(NC(=O)c2cc(C(=O)NCc3cccc(Cl)c3)ccc2CO)CC1	39	x	n	n	n	n
COc1ccc(OC)c(NC(=S)N2CCN(C/C=C/c3ccccc3)CC2)c1	n	n	43	n	n	n
CCOCCCNC(=O)c1c[nH]c2ccc(OCC)cc2c1=O	x	x	x	x	x	n
NC(N)=NC(N)=Nc1ccc(SC(F)(F)F)cc1	24	n	n	n	n	n
